# Active and inactive are the calls of the source. The rule behind the calls is not given here.
# Tests used:
# [1] = Inhibition of recombinant PKB delta ph mutant (unknown origin); parameters: species or system Homo sapiens
# [2] = target: Mitogen-activated protein kinase 8 (Homo sapiens, UniProt P45983); assay: Inhibition of recombinant SAPK1c (unknown origin)
# [3] = target: cAMP-dependent protein kinase (PKA) (Homo sapiens, UniProt P22694+P17612+P22612); assay: Inhibition of recombinant PKA (unknown origin); format: protein assay
# [4] = target: Serine/threonine-protein kinase Nek2 (Homo sapiens, UniProt P51955); assay: Inhibition of recombinant NEK2a (unknown origin)
# Chain of Serine/threonine-protein kinase Nek2 (P51955 whole entry): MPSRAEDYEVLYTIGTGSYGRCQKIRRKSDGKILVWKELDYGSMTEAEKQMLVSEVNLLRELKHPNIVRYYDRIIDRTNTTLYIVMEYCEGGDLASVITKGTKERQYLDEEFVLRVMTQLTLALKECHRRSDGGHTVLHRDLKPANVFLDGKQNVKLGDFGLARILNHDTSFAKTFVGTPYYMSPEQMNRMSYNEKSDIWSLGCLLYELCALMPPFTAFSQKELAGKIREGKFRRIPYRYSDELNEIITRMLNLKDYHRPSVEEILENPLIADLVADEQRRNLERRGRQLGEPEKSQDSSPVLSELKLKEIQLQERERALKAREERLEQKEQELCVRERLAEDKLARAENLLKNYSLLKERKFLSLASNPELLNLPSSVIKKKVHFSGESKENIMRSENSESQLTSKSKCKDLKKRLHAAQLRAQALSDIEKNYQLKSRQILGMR
# [5] = target: Receptor tyrosine-protein kinase erbB-3 (Homo sapiens) (UniProt P21860); assay: Inhibition of ERBB3 phosphorylation in human HCC827 cells expressing GFP at 1 to 10000 nmol/L incubated for 12 hrs by Western blotting analysis; format: cell-based; details: dose 1-10000 nmol/L
# Chain of Receptor tyrosine-protein kinase erbB-3 (Homo sapiens) (P21860 whole entry): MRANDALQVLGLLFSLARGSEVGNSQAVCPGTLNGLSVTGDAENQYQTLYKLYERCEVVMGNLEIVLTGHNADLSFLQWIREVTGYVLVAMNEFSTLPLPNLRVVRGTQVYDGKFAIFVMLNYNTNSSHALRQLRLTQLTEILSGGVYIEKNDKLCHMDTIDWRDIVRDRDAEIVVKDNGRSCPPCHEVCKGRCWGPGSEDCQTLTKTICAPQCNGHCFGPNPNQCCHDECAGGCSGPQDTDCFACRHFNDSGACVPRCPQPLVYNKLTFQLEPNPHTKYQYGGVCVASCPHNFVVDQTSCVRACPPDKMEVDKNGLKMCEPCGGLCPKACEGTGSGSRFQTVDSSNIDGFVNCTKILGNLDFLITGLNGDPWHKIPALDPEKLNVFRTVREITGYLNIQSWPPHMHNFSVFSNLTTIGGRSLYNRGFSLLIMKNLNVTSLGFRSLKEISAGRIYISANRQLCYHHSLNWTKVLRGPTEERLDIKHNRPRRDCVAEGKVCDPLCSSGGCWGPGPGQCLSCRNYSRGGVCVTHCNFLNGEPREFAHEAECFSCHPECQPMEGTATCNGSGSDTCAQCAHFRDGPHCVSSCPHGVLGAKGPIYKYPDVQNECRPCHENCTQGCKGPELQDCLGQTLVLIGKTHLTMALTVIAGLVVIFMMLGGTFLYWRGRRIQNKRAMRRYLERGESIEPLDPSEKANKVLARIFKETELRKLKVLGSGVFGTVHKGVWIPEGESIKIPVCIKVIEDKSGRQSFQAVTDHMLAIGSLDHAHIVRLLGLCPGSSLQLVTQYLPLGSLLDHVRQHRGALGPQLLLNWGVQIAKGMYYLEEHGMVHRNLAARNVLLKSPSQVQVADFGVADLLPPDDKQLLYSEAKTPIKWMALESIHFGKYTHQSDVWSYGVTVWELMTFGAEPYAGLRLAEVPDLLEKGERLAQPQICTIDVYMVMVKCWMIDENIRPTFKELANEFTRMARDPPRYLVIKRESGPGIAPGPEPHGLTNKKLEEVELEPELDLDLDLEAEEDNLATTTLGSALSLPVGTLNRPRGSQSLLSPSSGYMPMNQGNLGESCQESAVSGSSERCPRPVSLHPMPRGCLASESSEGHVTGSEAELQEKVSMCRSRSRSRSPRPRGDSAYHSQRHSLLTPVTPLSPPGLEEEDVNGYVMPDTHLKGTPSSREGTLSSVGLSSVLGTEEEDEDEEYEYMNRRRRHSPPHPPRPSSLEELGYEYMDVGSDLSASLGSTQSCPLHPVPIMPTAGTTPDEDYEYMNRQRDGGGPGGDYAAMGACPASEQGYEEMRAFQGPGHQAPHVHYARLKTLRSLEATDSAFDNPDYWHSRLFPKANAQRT
# HCC827 [6] = assay: Antitumor activity against human HCC827 cells expressing GFP xenografted in nude mouse assessed as inhibition of tumor growth at 10 mg/kg/day, po and measured thrice weekly; format: functional, organism-based
# Procedure, shortened: (§1)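 Nu/nu mice under 2% isoflurane/oxygen inoculated s.c. in lower-right flank with 5 × 10^6 HCC827-GFP or HCC827-Del/T790M cells in 0.2 mL PBS; randomized at mean tumor 400 to 500 mm3. Daily oral gavage 10 mg/kg/d; caliper volume = length × width² × 0.52; body weight monitored daily; ended when control tumors reached 2000 mm3.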
# BaF3 [7] = assay: cells; format: functional, cell-based; details: Mus musculus, BaF3, 72 h
# HCC827 [8] = assay: cells; format: functional, cell-based; details: Homo sapiens, HCC827, 72 h
# HCC827 [9] = details: Homo sapiens, dose 1-10000 nmol/L, time 12.0 hrs
# [10] = target: Ribosomal protein S6 kinase alpha-5 (Homo sapiens, UniProt O75582); assay: Inhibition of recombinant MSK1 (unknown origin)
# [11] = target: AMP-activated protein kinase, AMPK; assay: Inhibition of recombinant AMPK (unknown origin); format: protein-complex assay, Homo sapiens
# PC-9 = assay: cells; format: functional, cell-based; details: Homo sapiens, PC-9, 72 h
# [12] = target: Mitogen-activated protein kinase 13 (Homo sapiens, UniProt O15264); assay: Inhibition of recombinant SAPK4/p38delta (unknown origin)
# Chain of Mitogen-activated protein kinase 13 (O15264 whole entry): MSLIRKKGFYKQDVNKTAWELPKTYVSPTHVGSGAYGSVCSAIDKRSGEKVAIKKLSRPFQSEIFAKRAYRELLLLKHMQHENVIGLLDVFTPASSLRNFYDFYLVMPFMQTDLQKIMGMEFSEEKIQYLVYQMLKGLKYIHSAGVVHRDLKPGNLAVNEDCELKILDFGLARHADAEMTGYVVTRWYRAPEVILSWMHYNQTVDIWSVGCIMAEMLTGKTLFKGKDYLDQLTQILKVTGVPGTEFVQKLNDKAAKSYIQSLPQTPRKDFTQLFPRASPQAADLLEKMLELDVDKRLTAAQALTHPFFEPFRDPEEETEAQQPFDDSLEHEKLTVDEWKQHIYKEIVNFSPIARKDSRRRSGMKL
# BaF3 [13] = assay: cells; format: functional, cell-based; details: Mus musculus, BaF3, 72 h; remark: listed apart in the source
# BaF3 [14] = assay: cells; format: functional, cell-based; details: Mus musculus, BaF3, 72 h; remark: listed apart in the source
# NCI-H3255 [15] = assay: cells; format: functional, cell-based; details: Homo sapiens, NCI-H3255, 72 h
# NCI-H3255 [16] = assay: cells; format: functional, cell-based; details: Homo sapiens, NCI-H3255, 72 h; remark: listed apart in the source
# [17] = target: MAP kinase-activated protein kinase 5 (Homo sapiens, UniProt Q8IW41); assay: Inhibition of recombinant PRAK (unknown origin)
# [18] = Inhibition of recombinant CDK2/Cyclin A (unknown origin); parameters: species or system Homo sapiens
# HCC827 [19] = assay: Antitumor activity against human HCC827 cells expressing EGFR Del/T790M mutant xenografted in nude mouse assessed as inhibition of tumor growth at 10 mg/kg/day, po administered for 95 days and measured thrice weekly; format: functional, organism-based; details: time 95.0 day; procedure, shortened: as §1
# HCC827 [20] = assay: cells; format: functional, cell-based; details: Homo sapiens, HCC827, 72 h; remark: listed apart in the source
# Casein kinase 2 = Casein kinase 2 (Homo sapiens, UniProt P67870+P68400+P19784+Q8NEV1); assay: Inhibition of recombinant CK2 (unknown origin); format: protein assay
# cells = format: functional, cell-based; details: Homo sapiens, NCI-H3255GR, 72 h
# [21] = Inhibition of recombinant MAPK2/ERK2 (unknown origin); parameters: species or system Homo sapiens
# BaF3 [22] = assay: cells; format: functional, cell-based; details: Mus musculus, BaF3, 72 h; remark: listed apart in the source
# [23] = Inhibition of recombinant p70S6K (unknown origin); parameters: species or system Homo sapiens
# [24] = target: Dual specificity tyrosine-phosphorylation-regulated kinase 1A (Homo sapiens, UniProt Q13627); assay: Inhibition of recombinant DYRK1a (unknown origin)
# [25] = target: Receptor tyrosine-protein kinase erbB-2 (Mus musculus, UniProt P70424); assay: Inhibition of ERBB2 expressed in mouse NIH3T3 cells; format: cell-based
# Chain of Receptor tyrosine-protein kinase erbB-2 (P70424 whole entry): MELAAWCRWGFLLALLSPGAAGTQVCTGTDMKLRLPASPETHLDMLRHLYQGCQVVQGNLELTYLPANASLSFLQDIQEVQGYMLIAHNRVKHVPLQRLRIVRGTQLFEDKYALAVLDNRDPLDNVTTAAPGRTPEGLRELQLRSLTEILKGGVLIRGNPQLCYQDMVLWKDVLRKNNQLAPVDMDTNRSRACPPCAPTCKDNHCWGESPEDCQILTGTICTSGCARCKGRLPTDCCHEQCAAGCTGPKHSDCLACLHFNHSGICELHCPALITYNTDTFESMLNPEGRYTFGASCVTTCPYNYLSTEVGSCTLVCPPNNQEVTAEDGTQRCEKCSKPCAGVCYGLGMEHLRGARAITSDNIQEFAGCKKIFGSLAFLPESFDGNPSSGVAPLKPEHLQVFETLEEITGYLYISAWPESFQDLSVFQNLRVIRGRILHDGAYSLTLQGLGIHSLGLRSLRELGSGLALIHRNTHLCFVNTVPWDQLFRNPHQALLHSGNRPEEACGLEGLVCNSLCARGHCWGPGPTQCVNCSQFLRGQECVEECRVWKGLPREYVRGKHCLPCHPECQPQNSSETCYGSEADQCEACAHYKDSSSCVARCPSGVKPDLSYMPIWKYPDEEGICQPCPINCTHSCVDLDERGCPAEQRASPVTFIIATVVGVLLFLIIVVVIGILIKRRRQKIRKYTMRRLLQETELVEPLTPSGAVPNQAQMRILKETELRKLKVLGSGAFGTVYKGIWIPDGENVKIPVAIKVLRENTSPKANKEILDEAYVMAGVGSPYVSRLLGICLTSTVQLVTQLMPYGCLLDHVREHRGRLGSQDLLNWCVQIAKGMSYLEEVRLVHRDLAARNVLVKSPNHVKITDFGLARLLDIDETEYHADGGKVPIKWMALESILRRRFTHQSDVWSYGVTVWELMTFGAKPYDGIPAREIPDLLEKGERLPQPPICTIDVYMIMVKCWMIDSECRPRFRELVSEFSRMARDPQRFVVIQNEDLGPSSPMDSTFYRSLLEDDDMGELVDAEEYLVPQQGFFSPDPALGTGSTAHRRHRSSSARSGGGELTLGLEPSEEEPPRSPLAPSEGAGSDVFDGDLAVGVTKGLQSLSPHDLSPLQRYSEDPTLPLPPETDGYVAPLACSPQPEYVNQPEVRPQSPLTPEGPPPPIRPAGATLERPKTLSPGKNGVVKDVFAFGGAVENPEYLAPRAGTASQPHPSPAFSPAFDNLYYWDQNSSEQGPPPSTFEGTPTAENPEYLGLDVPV
# BaF3 [26] = assay: cells; format: functional, cell-based; details: Mus musculus, BaF3, 72 h; remark: listed apart in the source
# HCC4006 = assay: cells; format: functional, cell-based; details: Homo sapiens, HCC4006, 72 h
# [27] = target: Rho-associated protein kinase 2 (Homo sapiens, UniProt O75116); assay: Inhibition of recombinant ROCK-II (unknown origin)
# HCC827 [28] = assay: cells; format: functional, cell-based; details: Homo sapiens, HCC827, 72 h; remark: listed apart in the source
# [29] = target: Tyrosine-protein kinase Fes/Fps (Homo sapiens, UniProt P07332); assay: Inhibition of recombinant FES (unknown origin)
# Chain of Tyrosine-protein kinase Fes/Fps (P07332 whole entry): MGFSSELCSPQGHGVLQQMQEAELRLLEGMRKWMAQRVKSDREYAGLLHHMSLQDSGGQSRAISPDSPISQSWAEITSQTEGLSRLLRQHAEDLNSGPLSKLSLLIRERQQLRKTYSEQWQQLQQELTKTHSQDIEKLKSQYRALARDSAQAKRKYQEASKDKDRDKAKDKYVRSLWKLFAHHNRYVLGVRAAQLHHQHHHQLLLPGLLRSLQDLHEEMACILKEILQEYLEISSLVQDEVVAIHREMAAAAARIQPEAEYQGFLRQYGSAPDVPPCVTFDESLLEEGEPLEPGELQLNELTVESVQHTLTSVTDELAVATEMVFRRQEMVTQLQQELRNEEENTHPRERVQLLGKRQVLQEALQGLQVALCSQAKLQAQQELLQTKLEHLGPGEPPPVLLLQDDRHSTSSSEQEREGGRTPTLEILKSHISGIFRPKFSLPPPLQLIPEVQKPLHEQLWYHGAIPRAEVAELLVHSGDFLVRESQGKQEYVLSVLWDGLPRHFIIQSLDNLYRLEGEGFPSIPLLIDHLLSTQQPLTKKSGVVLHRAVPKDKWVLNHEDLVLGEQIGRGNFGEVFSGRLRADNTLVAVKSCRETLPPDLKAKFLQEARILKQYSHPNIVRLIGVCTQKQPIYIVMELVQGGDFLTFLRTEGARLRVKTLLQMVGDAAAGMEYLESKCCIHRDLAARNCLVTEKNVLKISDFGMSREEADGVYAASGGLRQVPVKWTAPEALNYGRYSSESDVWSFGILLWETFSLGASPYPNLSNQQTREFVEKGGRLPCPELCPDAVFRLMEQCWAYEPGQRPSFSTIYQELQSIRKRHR
# NCI-H3255GR = assay: Induction of apoptosis in human NCI-H3255GR cells assessed as increase in cleavage of PARP at 1 micromol/L incubated for 72 hrs by Western blotting analysis; format: functional, cell-based; details: dose 1.0 µmol/L
# [30] = target: Glycogen synthase kinase-3 beta (Homo sapiens, UniProt P49841); assay: Inhibition of recombinant GSK3b (unknown origin)
# Chain of Glycogen synthase kinase-3 beta (P49841 whole entry): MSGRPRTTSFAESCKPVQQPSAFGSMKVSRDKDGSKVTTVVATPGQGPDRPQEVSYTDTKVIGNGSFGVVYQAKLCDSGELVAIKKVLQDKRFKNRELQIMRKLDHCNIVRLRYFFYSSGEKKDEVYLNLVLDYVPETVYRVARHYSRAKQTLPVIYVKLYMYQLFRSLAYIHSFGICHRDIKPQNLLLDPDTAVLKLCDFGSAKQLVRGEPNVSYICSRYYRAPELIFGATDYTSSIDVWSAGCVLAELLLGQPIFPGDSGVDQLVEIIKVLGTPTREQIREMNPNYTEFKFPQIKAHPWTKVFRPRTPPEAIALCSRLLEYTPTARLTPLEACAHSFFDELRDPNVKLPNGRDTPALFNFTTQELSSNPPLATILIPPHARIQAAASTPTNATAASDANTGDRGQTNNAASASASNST
# BaF3 [31] = assay: cells; format: functional, cell-based; details: Mus musculus, BaF3, 72 h; remark: listed apart in the source
# Casein kinase I = assay: Inhibition of recombinant CK1 (unknown origin); format: protein assay, Homo sapiens
# [32] = Inhibition of recombinant PDGF (unknown origin); parameters: species or system Homo sapiens
# HCC827 [33] = assay: cells; format: functional, cell-based; details: Homo sapiens, HCC827, 72 h; remark: listed apart in the source
# HCC827 [34] = assay: cells; format: functional, cell-based; details: Homo sapiens, HCC827, 72 h; remark: listed apart in the source
# Chain of Mitogen-activated protein kinase 8 (P45983 whole entry): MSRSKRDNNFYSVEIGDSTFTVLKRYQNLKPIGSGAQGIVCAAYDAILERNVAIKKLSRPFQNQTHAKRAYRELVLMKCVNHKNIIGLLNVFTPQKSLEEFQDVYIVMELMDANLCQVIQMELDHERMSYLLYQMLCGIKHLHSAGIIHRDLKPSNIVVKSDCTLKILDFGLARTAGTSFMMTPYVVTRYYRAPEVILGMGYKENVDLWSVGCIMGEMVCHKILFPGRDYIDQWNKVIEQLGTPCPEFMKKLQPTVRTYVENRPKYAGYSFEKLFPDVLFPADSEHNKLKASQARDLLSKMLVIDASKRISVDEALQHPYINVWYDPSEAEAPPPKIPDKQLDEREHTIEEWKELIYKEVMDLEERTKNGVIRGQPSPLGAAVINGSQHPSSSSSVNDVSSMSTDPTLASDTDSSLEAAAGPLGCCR
smiles,measurement,setting,value
COc1cc2ncnc(Nc3ccc(F)c(Cl)c3)c2cc1NC(=O)/C=C/CN1CCCCC1 [DACOMITINIB ANHYDROUS],IC50,[1],> 10000 nM
same,IC50,[2],> 10000 nM
same,IC50,[3],> 40000 nM
same,IC50,[4],> 10000 nM
same,inhibition,[5],Active
same,Activity,HCC827 [6],Active
same,IC50,BaF3 [7],160 nM
same,IC50,HCC827 [8],61 nM
same,inhibition,HCC827 [9],Active
same,IC50,[10],> 10000 nM
same,IC50,[11],> 10000 nM
same,IC50,PC-9,2 nM
same,IC50,[12],> 10000 nM
same,IC50,BaF3 [13],240 nM
same,IC50,BaF3 [14],300 nM
same,IC50,NCI-H3255 [15],7 nM
same,IC50,NCI-H3255 [16],7 nM
same,IC50,[17],> 10000 nM
same,IC50,[18],> 40000 nM
same,Activity,HCC827 [19],Active
same,IC50,HCC827 [20],2 nM
same,IC50,Casein kinase 2,> 10000 nM
same,IC50,cells,119 nM
same,IC50,[21],> 10000 nM
same,IC50,BaF3 [22],2.6 nM
same,IC50,[23],> 10000 nM
same,IC50,[24],> 10000 nM
same,IC50,[25],41 nM
same,IC50,BaF3 [26],1.2 nM
same,IC50,HCC4006,4 nM
same,IC50,[27],> 10000 nM
same,IC50,HCC827 [28],3 nM
same,IC50,[29],> 40000 nM
same,Activity,NCI-H3255GR,Active
same,IC50,[30],> 10000 nM
same,IC50,BaF3 [31],1.6 nM
same,IC50,Casein kinase I,> 10000 nM
same,IC50,[32],> 10000 nM
same,IC50,HCC827 [33],2 nM
same,IC50,HCC827 [34],14 nM
